The source made the active and inactive calls. No cut-off for these calls is given here.
Assays:
[1] = molecular target: T1, Glucose-dependent insulinotropic receptor (Homo sapiens, UniProt Q8TDV5); assay: Agonist activity at recombinant human GPR119 expressed in HEK293 cells assessed as increase in intracellular cAMP accumulation measured after 30 mins; type: functional, cell-based
T1 sequence (Q8TDV5 whole entry): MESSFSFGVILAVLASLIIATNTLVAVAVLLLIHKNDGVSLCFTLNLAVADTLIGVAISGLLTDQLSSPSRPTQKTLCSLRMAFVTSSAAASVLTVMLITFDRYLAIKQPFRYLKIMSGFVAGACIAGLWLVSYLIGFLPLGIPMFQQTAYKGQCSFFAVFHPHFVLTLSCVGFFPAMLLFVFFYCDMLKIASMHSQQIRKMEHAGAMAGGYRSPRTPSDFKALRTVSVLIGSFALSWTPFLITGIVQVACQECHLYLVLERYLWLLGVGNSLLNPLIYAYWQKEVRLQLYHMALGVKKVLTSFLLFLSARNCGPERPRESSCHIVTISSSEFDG

[2] = molecular target: T2, Glucose-dependent insulinotropic receptor (Homo sapiens) (UniProt Q8TDV5); assay: Agonist activity at recombinant human GPR119 expressed in HEK293 cells assessed as increase in intracellular cAMP accumulation measured after 30 mins relative to oleoylethanolamide; type: functional, cell-based
T2 sequence (whole entry): T1 sequence (Q8TDV5 whole entry)

[3] = Stability in human liver microsomes assessed as parent compound remaining at 5 uM measured after 1 hr; type: ADME, Microsome; settings: read-out: Stability
In short: (§1)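 Compound at 5 μM incubated 1 hour with human or rat liver microsomes (0.2 mg/mL); percent of parent remaining reported.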

[4] = Stability in rat liver microsomes assessed as parent compound remaining at 5 uM measured after 1 hr; type: ADME, Microsome; settings: read-out: Stability; in short: as §1
[5] = Terminal half life in Sprague-Dawley rat at 1 mg/kg, iv; type: ADME, organism-based; settings: in vivo, read-out: beta t1/2 (converted)
In short: (§2)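 Sprague-Dawley rats given 1 mg/kg intravenously or 3 mg/kg orally; t1/2β, CL, Vdss and MRT from IV dosing, oral bioavailability from PO dosing.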

[6] = Clearance in Sprague-Dawley rat at 1 mg/kg, iv; type: ADME, organism-based; settings: in vivo; in short: as §2
[7] = Volume of distribution at steady state in Sprague-Dawley rat at 1 mg/kg, iv; type: ADME, organism-based; settings: in vivo, read-out: Vdss; in short: as §2
[8] = MRT in Sprague-Dawley rat at 1 mg/kg, iv; type: ADME, organism-based; settings: in vivo; in short: as §2
[9] = Oral bioavailability in Sprague-Dawley rat at 3 mg/kg; type: ADME, organism-based; settings: in vivo; in short: as §2
Cytochrome P450 3A4 = Cytochrome P450 3A4 (Homo sapiens, UniProt P08684); assay: Inhibition of CYP3A4 (unknown origin); type: ADME
Chain of Cytochrome P450 3A4 (P08684 whole entry): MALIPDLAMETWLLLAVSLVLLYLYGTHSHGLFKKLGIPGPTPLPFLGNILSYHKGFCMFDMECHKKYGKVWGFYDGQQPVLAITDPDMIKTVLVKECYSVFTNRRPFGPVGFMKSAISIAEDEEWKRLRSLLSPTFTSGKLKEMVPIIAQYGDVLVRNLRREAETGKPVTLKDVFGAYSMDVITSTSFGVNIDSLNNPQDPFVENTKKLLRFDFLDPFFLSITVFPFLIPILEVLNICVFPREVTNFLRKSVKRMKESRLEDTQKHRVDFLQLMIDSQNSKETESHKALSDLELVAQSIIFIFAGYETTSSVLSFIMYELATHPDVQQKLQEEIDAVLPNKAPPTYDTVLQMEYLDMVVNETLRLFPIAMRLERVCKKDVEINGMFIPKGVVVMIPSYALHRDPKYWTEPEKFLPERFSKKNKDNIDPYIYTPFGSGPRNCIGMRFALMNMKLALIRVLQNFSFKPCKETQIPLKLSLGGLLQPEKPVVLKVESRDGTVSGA

Cytochrome P450 2D6 = Cytochrome P450 2D6 (Homo sapiens, UniProt P10635); assay: Inhibition of CYP2D6 (unknown origin); type: ADME
Chain of Cytochrome P450 2D6 (P10635 whole entry): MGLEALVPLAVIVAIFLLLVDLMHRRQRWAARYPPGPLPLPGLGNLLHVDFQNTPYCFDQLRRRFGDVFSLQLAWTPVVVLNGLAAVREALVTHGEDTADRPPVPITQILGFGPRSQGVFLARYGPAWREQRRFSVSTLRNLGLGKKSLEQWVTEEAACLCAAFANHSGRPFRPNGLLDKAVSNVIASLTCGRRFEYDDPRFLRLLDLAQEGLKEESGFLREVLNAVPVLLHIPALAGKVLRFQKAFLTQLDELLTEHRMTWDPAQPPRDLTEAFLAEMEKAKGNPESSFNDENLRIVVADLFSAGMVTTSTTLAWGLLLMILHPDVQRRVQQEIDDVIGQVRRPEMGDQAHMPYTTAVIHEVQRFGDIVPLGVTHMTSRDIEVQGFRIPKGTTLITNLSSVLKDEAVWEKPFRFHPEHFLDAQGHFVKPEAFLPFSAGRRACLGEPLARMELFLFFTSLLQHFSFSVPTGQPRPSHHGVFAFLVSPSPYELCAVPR

Cytochrome P450 1A2 = molecular target: T3, Cytochrome P450 1A2 (Homo sapiens, UniProt P05177); assay: Inhibition of CYP1A2 (unknown origin); type: ADME
T3 sequence (P05177 whole entry): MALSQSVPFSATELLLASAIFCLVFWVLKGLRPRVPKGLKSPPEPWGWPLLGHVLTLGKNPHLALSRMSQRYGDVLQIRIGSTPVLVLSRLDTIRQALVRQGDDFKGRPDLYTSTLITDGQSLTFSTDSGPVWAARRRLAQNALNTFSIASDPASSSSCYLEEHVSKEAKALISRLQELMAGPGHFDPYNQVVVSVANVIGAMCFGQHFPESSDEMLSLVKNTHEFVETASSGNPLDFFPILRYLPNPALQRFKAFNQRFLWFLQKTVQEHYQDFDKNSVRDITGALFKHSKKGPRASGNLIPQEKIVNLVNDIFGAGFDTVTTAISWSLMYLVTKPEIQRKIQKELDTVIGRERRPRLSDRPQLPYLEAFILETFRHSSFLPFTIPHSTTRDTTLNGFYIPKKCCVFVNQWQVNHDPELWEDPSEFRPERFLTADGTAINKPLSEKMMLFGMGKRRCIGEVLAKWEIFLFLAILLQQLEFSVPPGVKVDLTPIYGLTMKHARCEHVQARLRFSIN

Cytochrome P450 2C9 = Cytochrome P450 2C9 (Homo sapiens, UniProt P11712); assay: Inhibition of CYP2C9 (unknown origin); type: ADME
Chain of Cytochrome P450 2C9 (P11712 whole entry): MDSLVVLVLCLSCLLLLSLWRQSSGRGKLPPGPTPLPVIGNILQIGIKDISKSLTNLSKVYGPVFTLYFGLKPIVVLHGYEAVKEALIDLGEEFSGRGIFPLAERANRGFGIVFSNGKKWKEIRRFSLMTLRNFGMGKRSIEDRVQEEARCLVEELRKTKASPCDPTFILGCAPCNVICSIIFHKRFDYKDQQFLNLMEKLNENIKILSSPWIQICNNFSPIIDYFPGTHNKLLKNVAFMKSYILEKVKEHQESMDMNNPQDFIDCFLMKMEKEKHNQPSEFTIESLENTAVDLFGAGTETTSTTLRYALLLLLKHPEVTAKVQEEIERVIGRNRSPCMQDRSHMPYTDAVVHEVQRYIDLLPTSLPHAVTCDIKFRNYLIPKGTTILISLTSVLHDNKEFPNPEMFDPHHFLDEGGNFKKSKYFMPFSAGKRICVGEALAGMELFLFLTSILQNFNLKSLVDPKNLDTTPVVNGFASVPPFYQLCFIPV

Cytochrome P450 2C8 = molecular target: T4, Cytochrome P450 2C8 (Homo sapiens, UniProt P10632); assay: Inhibition of CYP2C8 (unknown origin); type: ADME
T4 sequence (P10632 whole entry): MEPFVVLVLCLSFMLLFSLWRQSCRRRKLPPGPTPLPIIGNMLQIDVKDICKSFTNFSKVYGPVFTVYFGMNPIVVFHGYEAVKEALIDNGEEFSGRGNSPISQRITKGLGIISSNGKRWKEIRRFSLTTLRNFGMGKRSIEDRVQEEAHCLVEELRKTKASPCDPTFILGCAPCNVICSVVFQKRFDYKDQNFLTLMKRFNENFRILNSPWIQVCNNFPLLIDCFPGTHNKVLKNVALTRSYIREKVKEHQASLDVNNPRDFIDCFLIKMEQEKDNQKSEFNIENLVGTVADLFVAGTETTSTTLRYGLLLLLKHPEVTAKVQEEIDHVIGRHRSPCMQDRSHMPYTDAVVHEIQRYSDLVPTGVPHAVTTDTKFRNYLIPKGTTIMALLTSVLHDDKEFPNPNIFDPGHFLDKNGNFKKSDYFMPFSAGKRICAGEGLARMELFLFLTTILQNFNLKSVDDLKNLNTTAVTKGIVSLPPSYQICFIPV

Cytochrome P450 2C19 = Cytochrome P450 2C19 (Homo sapiens, UniProt P33261); assay: Inhibition of CYP2C19 (unknown origin); type: ADME
Chain of Cytochrome P450 2C19 (P33261 whole entry): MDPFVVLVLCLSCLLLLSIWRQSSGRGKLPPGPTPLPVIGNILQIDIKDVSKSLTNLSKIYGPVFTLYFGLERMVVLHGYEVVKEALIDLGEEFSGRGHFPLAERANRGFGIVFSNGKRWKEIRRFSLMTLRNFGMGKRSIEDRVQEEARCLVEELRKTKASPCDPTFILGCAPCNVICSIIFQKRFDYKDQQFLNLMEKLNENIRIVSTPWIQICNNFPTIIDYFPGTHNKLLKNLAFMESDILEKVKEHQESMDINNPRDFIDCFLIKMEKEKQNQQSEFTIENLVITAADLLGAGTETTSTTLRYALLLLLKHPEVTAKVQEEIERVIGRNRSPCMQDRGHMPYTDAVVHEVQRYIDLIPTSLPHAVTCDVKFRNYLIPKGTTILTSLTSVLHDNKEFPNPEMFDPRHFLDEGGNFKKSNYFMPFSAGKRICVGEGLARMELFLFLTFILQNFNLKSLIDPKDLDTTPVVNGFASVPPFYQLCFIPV

Rattus norvegicus [10] = assay: Hypoglycemic activity in Sprague-Dawley rat assessed as reduction in plasma glucose level at 1 to 3 mg/kg, po treated for 16 hrs prior to glucose stimulation and measured up to 2 hrs by IPGTT; type: functional, organism-based
In short: (§3)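 Overnight-fasted 7-week-old Sprague-Dawley rats dosed by oral gavage; 16 h later glucose 1 g/kg given intraperitoneally. Tail-vein blood drawn before and at 10, 30, 60 min after loading; glucose followed up to 2 h. Plasma glucose by automatic analyzer, insulin by rat insulin ELISA; glucose AUC calculated.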

Rattus norvegicus [11] = assay: Hypoglycemic activity in Sprague-Dawley rat assessed as reduction in plasma insulin level at 1 to 3 mg/kg, po treated for 16 hrs prior to glucose stimulation and measured up to 1 hr by ELISA; type: functional, organism-based; in short: as §3
Rattus norvegicus [12] = assay: Effect on plasma glucose level in Sprague-Dawley rat at 1 to 3 mg/kg, po measured after 16 hrs; type: ADME, organism-based; settings: in vivo; in short: as §3
Rattus norvegicus [13] = assay: Effect on plasma insulin level in Sprague-Dawley rat at 1 to 3 mg/kg, po measured after 16 hrs by ELISA; type: ADME, organism-based; settings: in vivo; in short: as §3
Rattus norvegicus [14] = assay: Hypoglycemic activity in Sprague-Dawley rat assessed as reduction in plasma glucose AUC at 1 mg/kg, po treated for 16 hrs prior to glucose stimulation and measured up to 2 hrs by IPGTT relative to control; type: functional; parameters: scale not given: the % may be the effect or the level left; in short: as §3
Rattus norvegicus [15] = assay: Hypoglycemic activity in Sprague-Dawley rat assessed as reduction in plasma glucose AUC at 3 mg/kg, po treated for 16 hrs prior to glucose stimulation and measured up to 2 hrs by IPGTT relative to control; type: functional; parameters: scale not given: the % may be the effect or the level left; in short: as §3
[16] = Protein binding in human plasma; type: ADME, cell-free; settings: read-out: PPB (converted)
[17] = Protein binding in rat plasma; type: ADME, cell-free; settings: read-out: PPB (converted)

| SMILES | EC50 [1] | %max [2] | remaining at 1 h, 5 µM [3] | remaining at 1 h, 5 µM [4] | further results |
| --- | --- | --- | --- | --- | --- |
| C[C@@H](O[C@H]1CC[C@@]2(CC1)CC(F)(F)CO2)c1nc(-c2cc(F)c(CS(C)(=O)=O)c(F)c2)no1 | 7 nM | 116% | 83% | 85% | – |
| C[C@@H](O[C@H]1CC[C@]2(CCC(F)(F)CO2)CC1)c1nc(-c2cc(F)c(CS(C)(=O)=O)c(F)c2)no1 | 6 nM | 112% | 98% | 98% | half-life [5]: 306 min; clearance [6]: 8.33 mL/min/kg; Vd [7]: 3.5 L/kg; MRT [8]: 6.4 h; bioavailability [9]: 43%; IC50 (Cytochrome P450 3A4): > 50 µM; IC50 (Cytochrome P450 2D6): > 50 µM; IC50 (Cytochrome P450 1A2): > 50 µM; IC50 (Cytochrome P450 2C9): > 50 µM; IC50 (Cytochrome P450 2C8): > 50 µM; IC50 (Cytochrome P450 2C19): > 50 µM; Activity (Rattus norvegicus [10]): Active; Activity (Rattus norvegicus [11]): Active; Activity (Rattus norvegicus [12]): Non-Toxic; Activity (Rattus norvegicus [13]): Non-Toxic; Activity (Rattus norvegicus [14]): 10%; Activity (Rattus norvegicus [15]): 12% |
| C[C@@H](O[C@H]1CC[C@]2(CC1)COC(C)(C)C2)c1nc(-c2cc(F)c(CS(C)(=O)=O)cc2F)no1 | 64 nM | 118% | – | – | – |
| CC(O[C@H]1CC[C@]2(CCCO2)CC1)c1nc(-c2ccc(CS(C)(=O)=O)c(F)c2)no1 (stereo partly specified) | 720 nM | 114% | 49% | 54% | – |
| CC(O[C@H]1CC[C@]2(CC1)COC(C)(C)C2)c1nc(-c2ccc(CC(=O)N(C)C)c(F)c2)no1 (mixture of isomers) | 69 nM | 131% | – | – | – |
| CC(O[C@H]1CC[C@]2(CC1)COC(C)(C)C2)c1nc(-c2ccc(C(=O)N(C)C)c(F)c2)no1 (mixture of isomers) | 2460 nM | 86% | – | – | – |
| C[C@@H](O[C@H]1CC[C@]2(CC1)COC(C)(C)C2)c1nc(-c2cc(F)c(CS(C)(=O)=O)c(F)c2)no1 | 5 nM | 109% | 65% | 83% | fraction unbound [16]: 0.035; fraction unbound [17]: 0.06 |
| CC(O[C@H]1CC[C@@]2(CC1)CC(C)(C)CO2)c1nc(-c2ccc(CS(C)(=O)=O)c(F)c2)no1 (stereo partly specified) | 31 nM | 115% | 15% | 55% | – |
| C[C@@H](O[C@H]1CC[C@]2(CC1)COC(C)(C)C2)c1nc(-c2ccc(CS(C)(=O)=O)c(F)c2F)no1 | 301 nM | 77% | – | – | – |
| CC(O[C@H]1CC[C@]2(CC1)COC(C)(C)C2)c1nc(-c2ccc(CS(C)(=O)=O)cc2)no1 (mixture of isomers) | 426 nM | 120% | – | – | – |
| CC(O[C@H]1CC[C@]2(CC1)COC(C)(C)C2)c1nc(-c2ccc(CS(C)(=O)=O)c(F)c2)no1 (mixture of isomers) | 44 nM | 130% | 62% | 86% | – |
| C[C@@H](O[C@H]1CC[C@]2(CC1)COC(C)(C)C2)c1nc(-c2ccc(CS(C)(=O)=O)c(F)c2)no1 | 27 nM | 106% | – | – | – |

Continued, in another order:

| EC50 [1] | %max [2] | remaining at 1 h, 5 µM [3] | remaining at 1 h, 5 µM [4] | SMILES | further results |
| --- | --- | --- | --- | --- | --- |
| 27 nM | 106% | 97% | 91% | C[C@@H](O[C@H]1CC[C@@]2(CC1)CC(F)(F)CCO2)c1nc(-c2cc(F)c(CS(C)(=O)=O)c(F)c2)no1 | – |
| 29 nM | 113% | 0% | 53% | CC(O[C@H]1CC[C@@]2(CC1)CC(C)(C)CCO2)c1nc(-c2ccc(CS(C)(=O)=O)c(F)c2)no1 (stereo partly specified) | – |
| 261 nM | 103% | – | – | CC1(C)C[C@]2(CC[C@H](OCc3nc(-c4ccc(S(C)(=O)=O)c(F)c4)no3)CC2)CO1 | – |
| – | 109% | – | – | CC(O[C@H]1CC[C@]2(CC1)COC(C)(C)C2)c1nc(-c2ccc(S(C)(=O)=O)c(F)c2)no1 (mixture of isomers) | – |
| 430 nM | 106% | – | – | C[C@H](O[C@H]1CC[C@]2(CC1)COC(C)(C)C2)c1nc(-c2ccc(CS(C)(=O)=O)c(F)c2)no1 | – |
| 25 nM | 109% | 0% | 56% | CC(O[C@H]1CC[C@]2(CCC(C)(C)CO2)CC1)c1nc(-c2ccc(CS(C)(=O)=O)c(F)c2)no1 (stereo partly specified) | – |
| 86 nM | 112% | 39% | 64% | CC(O[C@H]1CC[C@]2(CCCCO2)CC1)c1nc(-c2ccc(CS(C)(=O)=O)c(F)c2)no1 (stereo partly specified) | – |
